# Measured values gathered from unrelated publications.
# Protocols differ between the studies behind these lines.
# Target: Serine/threonine-protein kinase MARK1 (MARK1, Homo sapiens, UniProt Q9P0L2)
# Observed: enzyme activity
# Action: inhibitor
SMILES,assay,conditions,remaining activity
Cc1cnc(NC2CCOCC2)nc1-n1cnc(C(=O)NC(CN)c2cc(F)cc(Cl)c2)c1 (stereo not shown),radiometric,1 µM,43%
NS(=O)(=O)c1ccc(CNc2nc(Nc3cccc(CN4CCOCC4)c3)ncc2C2CC2)cc1,radiometric,1 µM,100%
Oc1cccc(-c2nc(N3CCOCC3)c3oc4ncccc4c3n2)c1,,10 µM,91%
CC(C)(O)[C@H]1CC[C@H](Nc2ccc3ncc(-c4cccc(C(F)(F)F)c4)n3n2)CC1,,1 µM,102%
Cc1ccc(C(=O)Nc2ccc(CN3CCN(C)CC3)c(C(F)(F)F)c2)cc1C#Cc1cnc2cccnn12,,23.5 nM,100%
CCCOc1ccc(OC)c(F)c1C(=O)c1ccc(C(=O)N[C@@H]2CNC[C@H]2NC(=O)c2ccc3[nH]ncc3c2)cc1,,10 µM,21%
CCN(CC)c1ccc(C2=NNC(=O)CC2C)cc1[N+](=O)[O-] (stereo not shown),,10 µM,102%
Cc1nn(CC(F)(F)F)cc1Nc1nccc(NCCc2cnc[nH]2)n1,radiometric,1 µM,109%
COc1cc(Nc2cnc(C#N)c(O[C@H](C)CN(C)C)n2)ncc1-c1cnn(C)c1,radiometric,10 µM,80%
O=C(Nc1cnn(-c2csc(C(=O)NC3COC3)c2)c1)Nc1c(F)cccc1Cl,,5 µM,108%
CC(C)(C)c1nc2c(s1)c1nc(N)ncc1c1ccc(NS(=O)(=O)c3c(F)cccc3F)c(F)c12,radiometric,1 µM,90%
NS(=O)(=O)c1ccc(CNc2ccnc(Nc3cccc(NC(=O)N4CCCC4)c3)n2)cc1,radiometric,1 µM,104%
COc1cc(Cl)c(C(=O)N[C@@H](CN[C@H]2CC[C@@H](N)CC2)Cc2ccc(C#N)cc2)cc1-c1ccc(CN[C@H](C)c2ccc(C)cc2)o1,,1 µM,148%
NS(=O)(=O)c1ccc(CNc2nc(Nc3cccc(CN4CCOCC4)c3)ncc2Br)cc1,radiometric,1 µM,66%
O=C(Nc1cnn(-c2csc(C(=O)NC3COC3)c2)c1)Nc1ccccc1Cl,,5 µM,96.3%
c1cc(CN2CCOCC2)cc(Nc2ncc(C3CC3)c(NCCc3c[nH]cn3)n2)c1,radiometric,1 µM,1%
Cn1c(=O)n(-c2ccc(C(C)(C)C#N)cc2)c2c3cc(-c4cnc5ccccc5c4)ccc3ncc21,,10 µM,97%
O=C(NCCCNc1nc(Nc2cccc(NC(=O)N3CCCC3)c2)ncc1Br)C1CCC1,radiometric,1 µM,-6%
CC(C)(C)c1nc(-c2cccc(NS(=O)(=O)c3c(F)cccc3F)c2F)c(-c2ccnc(N)n2)s1,radiometric,1 µM,90%
